Published values collected from several papers.
Lines come from different studies, so protocols differ.
Target: Glycogen synthase kinase-3 beta (GSK3B, Homo sapiens, UniProt P49841)
Mode: inhibitor

C=CC(=O)Nc1cc(Nc2nccc(Nc3cc(Cl)c(F)cc3C(C)(C)O)n2)c(OC)cc1N1CC[C@@H](N(C)C)C1
inhibition (enzyme activity; 1 µM): 9%

CS(=O)(=O)Nc1cccc(-c2csc(NC(=O)CSc3nc4nccnc4c(=O)n3CCc3ccccc3)n2)c1
inhibition (enzyme activity; 10 µM): 2%

CSc1nc(C)c(-c2ccnc(Nc3ccc(N4CCOCC4)cc3)c2)[nH]1
inhibition (enzyme activity; 10 µM): 5.7%

CN(C)C1CCN(CC#Cc2nn(C3CCCC3)c3nc(NCc4ccccc4)ncc23)C1 (centres unmarked)
inhibition (enzyme activity; FRET; 1 µM): -1%

CC(C)NCC(O)c1ccc(NS(C)(=O)=O)cc1 (centres unmarked)
inhibition (enzyme activity; ADP detection; 100 µM): 8.4%

CCCCNc1ncc2c(-c3ccc(F)cc3)nn(C[C@H]3CC[C@H](N)CC3)c2n1
inhibition (target engagement in cells; chemoproteomics; 20 mM): 4.2%

O=C1CN(/N=C/c2ccc(-c3ccc([N+](=O)[O-])cc3)o2)C(O)=N1
inhibition (enzyme activity; ADP detection; 100 µM): 31.2%

CCN(CC)CCNC(=O)c1c(C)[nH]c(/C=C2\C(=O)Nc3ccc(F)cc32)c1C
inhibition (enzyme activity; 10 µM): 3%

COc1cc(-c2coc3cc(OC)c(OC)c(OC)c3c2=O)cc(OC)c1OC
inhibition (enzyme activity; ADP detection; 100 µM): 3%

CN1CC(Oc2cnc(C#N)cc2-c2ccn3nc(NC(=O)C4CC4)cc3c2)C1
inhibition (enzyme activity; 1 µM): -8%

COc1cc2ncnc(Nc3ccc(Oc4ccccc4)c(C)c3C)c2cc1OC
inhibition (enzyme activity; 1 µM): 4%

CCCS(=O)(=O)Nc1ccc(F)c(C(=O)c2c[nH]c3ncc(-c4ccc(Cl)cc4)cc23)c1F
inhibition (enzyme activity; 1 µM): < 20%

Cc1nc(-c2ccc(OCC(C)C)c(C#N)c2)sc1C(=O)O
inhibition (enzyme activity; ADP detection; 100 µM): 66.9%

CNc1cc(Oc2cc(C(=O)Nc3cc(N4CCN(C)CC4)cc(C(F)(F)F)c3)ccc2C)ncn1
inhibition (target engagement in cells; chemoproteomics; Huh-7; 1 µM): -17.6%
